Published values pooled from the literature.
Compare with care: the assays were run in different laboratories.
Medium: plasma

Compound	host	route	dose	notes	quantity	result
CC(C)[C@H](N)C(=O)NCCCS(=O)(=O)O	human	oral	256.5 mg	multiple doses, twice daily, fasted	AUC(0-t)	11.2 µg·h/mL
N=C(N)NCCC[C@@H](NC(=O)[C@@H](N)Cc1ccccc1)C(=O)N[C@@H](Cc1ccccc1)C(=O)N[C@@H](CCCCN)C(N)=O	human	subcutaneous	25 mg	patients	AUC(0-t)	4.62 µg·h/mL
OCc1ncc2n1-c1ccc(Cl)cc1C(c1ccccc1F)=NC2	human	oral	2 mg		AUC(0-inf)	0.00963 µg·h/mL
C=C(C)[C@@H]1CC[C@]2(NCCN3CCS(=O)(=O)CC3)CC[C@]3(C)[C@H](CC[C@@H]4[C@@]5(C)CC=C(C6=CC[C@@](COc7ncccc7C#N)(C(=O)O)CC6)C(C)(C)[C@@H]5CC[C@]43C)[C@@H]12	human	oral	100 mg	fasted, tablet	AUC(0-inf)	28 µg·h/mL
c1cc([C@H]2CC[C@]3(CC2)OO[C@]2(O3)C3CC4CC(C3)CC2C4)ccc1OCCN1CCOCC1	human	oral	200 mg	patients	AUC(0-inf)	3.18 µg·h/mL
COc1ccc(C[C@@H]2NC(=O)[C@H]([C@@H](C)O)NC(=O)[C@@H]3[C@@H]4CCN3C(=O)[C@@H]3Cc5cn(c6ccc(F)cc56)CCCCCCN(Cc5ccc(cc5)CCNC(=O)[C@]5(C)CCCN5C2=O)C(=O)CCC(=O)N[C@@H](C)C(=O)N[C@H](CNC(=O)CCCCC[N+](C)(C)C)C(=O)N[C@@H](Cc2cccc(c2)CNC(=O)CO4)C(=O)N3)cc1	human	oral	200 mg	single dose	AUC(0-t)	481 nM·h
C=CCNc1c(O)cc2c(O)c1C[C@@H](C)C[C@H](OC)[C@H](O)[C@@H](C)/C=C(\C)[C@H](OC(N)=O)[C@@H](OC)/C=C\C=C(/C)C(=O)N2	human	intravenous	400 mg/m²	patients, infusion	AUC(0-inf)	11.7 µg·h/mL
CN(C)CCc1c[nH]c2ccccc12	human	intravenous	9 mg	healthy volunteers, infusion	AUC(0-inf)	0.00587 µg·h/mL
CC(=C/C=C/C(C)=C/C(=O)O)/C=C1\CCCc2ccccc21	human	oral	20 mg	single dose, fasted, healthy volunteers	AUC(0-inf)	0.827 µg·h/mL
Cc1ncc2n1-c1ccc(Cl)cc1C(c1ccccc1F)=NC2	male human	oral	7.5 mg		AUC	0.117 µg·h/mL
